“And” between values parts separate entries of the source, which are not always exact repeats. Equal values may be shown once. Read-outs that look alike come from different tables or passages of the source. Marks after values point to notes of the source that are not given here.
Assays:
[1] = 13C NMR lactate transport assay; type: biochemical; conditions: 1% mol carrier to lipid, 50 mM NaCl, 0.5 mM MnCl2
Method in brief: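 POPC vesicles loaded with 13C-carboxyl-labelled sodium L-lactate (200 mM NaLac, 20 mM NaH2PO4, pH 7.2), then dialysed against 150 mM Na2SO4, 20 mM NaH2PO4, pH 7.2 to remove unencapsulated lactate. 13C NMR spectra were taken after the NaCl pulse with the test compound, then after MnCl2, which affects only extravesicular lactate signals.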

MCF7 = assay: MTT cell viability assay; type: cell-based, Human; conditions: for IC25 MCF7 / IC75 MCF7: 24 h, mean ± SD; for IC50: Homo sapiens, MCF7, 24 h, read-out: IC50 MCF7
Method in brief: (§1)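 Cells were seeded at 10^4/well and left overnight, then exposed 24 h to 0.8–100 µmol/L test compound, with DMSO as control. MTT (5 mg/mL) was added for 2 h at 37 °C; formazan was dissolved in DMSO and read at 570 nm. IC25/50/75 came from viability curves, triplicate wells, ≥3 independent experiments, mean ± SD. Media: HeLa and CAL27 DMEM/10% FBS; MCF7 DMEM/F12/10% FBS plus insulin; MCF10A DMEM/F12/5% horse serum plus insulin.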

HeLa cells [2] = assay: Combination therapy of 1 and CisPt; type: cell-based, Human
HeLa = assay: MTT cell viability assay; type: cell-based, Human; conditions: 24 h; for IC25 HeLa / IC75 HeLa: mean ± SD; for IC50: Homo sapiens, HeLa, read-out: IC50 HeLa
Method in brief: as §1

[3] = Solubility in DMSO-d6 when preparing NMR solutions; type: physicochemical; conditions: DMSO-d6, 25 °C, organic solvent or mixture
[4] = ISE chloride efflux assay, Cl−/NO3− exchange; type: biochemical; conditions: read-out: EC50 Cl^−/NO3^−; chloride efflux at 300 s, 0.5 mM POPC, pH 7.2
Method in brief: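 POPC vesicles (200 nm) held 489 mM NaCl, 5 mM NaH2PO4, pH 7.2, and were dialysed into and dispersed in 489 mM NaNO3, 5 mM NaH2PO4, pH 7.2; final lipid 0.5 mM. Test compound in DMSO was added at t = 0, with DMSO as blank. Chloride release was followed by chloride-selective electrode for 300 s, then Triton-X lysis set 100% release. EC50 and Hill coefficient were derived.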

[5] = tested on: HeLa, MCF7, CAL27 and MCF10A cell lines; assay: MTT cell viability assay, summary among cell lines; type: cell-based; conditions: Homo sapiens, 24 h, read-out: IC50 values among different cell lines
Method in brief: as §1

MCF10A = assay: MTT cell viability assay; type: cell-based, Human; conditions: 24 h; for IC25 MCF10A / IC75 MCF10A: mean ± SD; for IC50: Homo sapiens, MCF-10A, read-out: IC50 MCF10A
Method in brief: as §1

CAL27 = assay: MTT cell viability assay; type: cell-based, Human; conditions: for IC25 CAL27 / IC75 CAL27: 24 h, mean ± SD; for IC50: Homo sapiens, CAL-27, 24 h, read-out: IC50 CAL27
Method in brief: as §1

HeLa cells [6] = assay: Lactate transport experiments; type: cell-based, Human; conditions: for Extra- and intracellular lactate levels in the presence of Syro compared with Syro alone: 3.9 μM compound, Syro 10 μM 1 h pre-treatment, 60 and 120 min
Method in brief: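 HeLa cells were seeded at 10^5 cells/mL and left overnight, then treated 60 and 120 min; test compounds were at 3.9 µM, with DMSO as control. Medium was kept for extracellular lactate. Cells were washed, permeabilised 5 min with 0.2 M HCl in PBS, and neutralised with 1 M Tris base. Extracts were mixed 1:1 with Lactate-Glo reagent, and luminescence was read after 1 h against a standard curve. Values were normalised to BCA protein after 2% SDS lysis.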

[7] = read-out: EC50 Cl^−/NO3^−; chloride efflux at 300 s, POPC vesicles; cited from earlier work
[8] = deprotonated form, calculated; cited from earlier work
[9] = read-out: EC50 Cl^−/HCO3^−; chloride efflux at 300 s, POPC vesicles; cited from earlier work

| Structure (SMILES) | IC50 (MCF7) [µM] | IC50 (HeLa) [µM] | EC50 [4] [µM] | IC25 MCF7 (MCF7) [µM] | IC75 MCF7 (MCF7) [µM] | IC25 HeLa (HeLa) [µM] | IC75 HeLa (HeLa) | IC50 [5] [µM] | IC25 MCF10A (MCF10A) [µM] | IC75 MCF10A (MCF10A) [µM] | IC50 (MCF10A) [µM] | IC25 CAL27 (CAL27) [µM] | IC75 CAL27 (CAL27) [µM] | IC50 (CAL27) [µM] | further results |
| --- | --- | --- | --- | --- | --- | --- | --- | --- | --- | --- | --- | --- | --- | --- | --- |
| COc1cc(-c2cn(-c3ccc(C(C)(C)C)cc3)nn2)[nH]c1/C=N/C12CC3CC(CC(C3)C1)C2.Cl [Compound 1, N-((E)-(5-(1-(4-(tert-butyl)phenyl)-1H-1,2,3-triazol-4-yl)-3-methoxy-1H-pyrrol-2-yl)methylene)adamantan-1-aminium chloride] | 5.58 ± 1.17 | 3.36 ± 0.19 | 0.0037 ± 0.0004 | 4.00 ± 1.22 | 7.91 ± 1.42 | 2.85 ± 0.16 | 3.9 µM and 3.95 ± 0.26 µM | 3.3 to 7.7 | 5.36 ± 1.09 | 11.22 ± 3.94 | 7.66 ± 1.86 | 2.68 ± 0.18 | 4.00 ± 0.50 | 3.27 ± 0.27 | Lactate efflux from vesicles seen by 13C NMR after NaCl pulse and MnCl2 [1]: facilitates lactate efflux; Effect of combination therapy with CisPt on cell viability (HeLa cells [2]; 1 at IC10, IC25, IC50, IC75 for 24 h, then CisPt 24 h, all doses of 1): higher compared with respective monotherapy of CisPt; Type of interaction with CisPt (Combination Index) (HeLa cells [2]; higher doses of both 1 and CisPt): moderate synergic effect; Type of interaction with CisPt (Combination Index) (HeLa cells [2]; majority of the dose combinations tested): additive effect; solubility [3]: < 50 mM |
| COc1cc(-c2cn(CCO)nn2)[nH]c1/C=N/C12CC3CC(CC(C3)C1)C2.Cl [Compound 5, N-((E)-(5-(1-(2-Hydroxyethyl)-1H-1,2,3-triazol-4-yl)-3-methoxy-1H-pyrrol-2-yl)methylene)adamantan-1-aminium chloride] | > 100 | 85.6 ± 2.94 | – | >100 | >100 | 78.14 ± 3.00 | 93.73 ± 3.71 µM | > 82 | 94.92 ± 5.23 | >100 | > 100 | 86.88 ± 6.79 | >100 | 96 ± 4.79 | Extra- and intracellular lactate levels in the presence of Syro compared with Syro alone (HeLa cells [6]): no significant differences |
| CCOC(=O)Oc1c(OC)cc(C(=O)O[C@@H]2C[C@@H]3CN4CCc5c([nH]c6cc(OC)ccc56)[C@H]4C[C@@H]3[C@H](C(=O)OC)[C@H]2OC)cc1OC [Syro, Syrosingopine, reference compound] | – | – | – | – | – | – | – | – | – | – | – | – | – | – | Intracellular lactate levels compared to DMSO (HeLa cells [6]; Syro alone 10 μM, 60 and 120 min (p < 0.0001)): significantly higher than DMSO |

More lines, main results first:

| IC50 (MCF7) [µM] | IC50 (HeLa) [µM] | EC50 [4] [µM] | Structure (SMILES) | IC25 MCF7 (MCF7) [µM] | IC75 MCF7 (MCF7) [µM] | IC25 HeLa (HeLa) [µM] | IC75 HeLa (HeLa) | IC50 [5] [µM] | IC25 MCF10A (MCF10A) [µM] | IC75 MCF10A (MCF10A) [µM] | IC50 (MCF10A) [µM] | IC25 CAL27 (CAL27) [µM] | IC75 CAL27 (CAL27) [µM] | IC50 (CAL27) [µM] | further results |
| --- | --- | --- | --- | --- | --- | --- | --- | --- | --- | --- | --- | --- | --- | --- | --- |
| 9.06 ± 2.35 | 12.5 ± 0.98 | 0.016 ± 0.001 | COc1cc(-c2cn(-c3ccc(C(C)(C)C)cc3)nn2)[nH]c1/C=N/C1CCCC1.Cl [Compound 2, (E)-N-((5-(1-(4-(tert-butyl)phenyl)-1H-1,2,3-triazol-4-yl)-3-methoxy-1H-pyrrol-2-yl)methylene)cyclopentanaminium chloride] | 4.04 ± 1.37 | 20.49 ± 3.88 | 11.34 ± 0.38 | 13.77 ± 1.88 µM | 4.6 to 25.4 | 13.62 ± 1.64 | 25.65 ± 3.97 | 18.7 ± 2.55 | 9.25 ± 2.26 | 12.35 ± 2.40 | 10.6 ± 2.06 | – |
| 15.8 ± 1.14 | 13.5 ± 1.05 | 8.34 ± 0.431 | COc1cc(-c2cn(-c3ccc(C(C)(C)C)cc3)nn2)[nH]c1/C=N/CCO.Cl [Compound 3, (E)-N-((5-(1-(4-(tert-butyl)phenyl)-1H-1,2,3-triazol-4-yl)-3-methoxy-1H-pyrrol-2-yl)methylene)-2-hydroxyethan-1-aminium chloride] | 7.22 ± 0.85 | 34.69 ± 3.11 | 11.98 ± 0.40 | 15.29 ± 1.87 µM | 4.6 to 25.4 | 18.11 ± 3.23 | 35.95 ± 4.27 | 25.4 ± 1.61 | 14.62 ± 3.20 | 20.88 ± 4.45 | 17.4 ± 3.31 | – |
| > 100 | > 100 | – | COc1cc(-c2cn(CCO)nn2)[nH]c1/C=N/CCO.Cl [Compound 4, (E)-2-hydroxy-N-((5-(1-(2-hydroxyethyl)-1H-1,2,3-triazol-4-yl)-3-methoxy-1H-pyrrol-2-yl)methylene)ethan-1-aminium chloride] | >100 | >100 | >100 | >100 µM | > 82 | 98.64 ± 0.94 | >100 | > 100 | 60.97 ± 5.40 | >100 | 82.1 ± 2.88 | Lactate efflux from vesicles seen by 13C NMR after NaCl pulse and MnCl2 [1]: no changes; Extra- and intracellular lactate levels in the presence of Syro compared with Syro alone (HeLa cells [6]): no significant differences |
| 11.5 ± 1.19 | 6.31 ± 0.06 | – | COc1cc(-c2cn(-c3ccc(Cl)cc3)nn2)[nH]c1/C=N/C1CCCCC1.Cl [Compound 6, (E)-N-((5-(1-(4-Chlorophenyl)-1H-1,2,3-triazol-4-yl)-3-methoxy-1H-pyrrol-2-yl)methylene)cyclohexanaminium chloride] | 9.05 ± 1.13 | 14.53 ± 1.23 | 6.09 ± 0.09 | 6.54 ± 0.02 µM | 4.6 to 25.4 | 3.49 ± 0.22 | 6.12 ± 1.56 | 4.61 ± 0.15 | 6.58 ± 2.98 | 8.44 ± 2.59 | 7.41 ± 2.77 | EC50 [7]: 0.0326 ± 0.0008 µM; LogP [8]: 4.22 ^c; EC50 [9]: 0.13 ± 0.007 µM |
